In ChEMBL document CHEMBL4706726, “Glucosamine and Its Analogues as Modulators of Amyloid-β Toxicity” (ACS Med Chem Lett, 2021) one finds Activity and inhibition data, which are given here for four compounds.

As a reminder, the inhibition is the drop in the measured response relative to a control, in per cent.

The source made the active and inactive calls. The rule behind the calls is not given here.

The target in data set [1] is Amyloid-beta precursor protein (Homo sapiens) (UniProt P05067). Briefly: Modulation of human amyloid beta (1 to 42) supramolecular assembly assessed as elongation of amyloid beta42 fibrils at <50 mM measured for 10 days by ThT dye based fluorescence spectrophotometry. Conditions: filed as modulator, dose mM <50, time 10.0 day. A digest of the protocol: (§1)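 Aβ42 aggregation kinetics followed for 10 days by thioflavin-T fluorescence, which reports parallel β-sheets. Each monosaccharide tested at several concentrations from 250 μM up to 50 mM.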

Data set [2] has the same target. Nature of the data set: Modulation of human amyloid beta (1 to 42) supramolecular assembly assessed as elongation of amyloidbeta42 fibrils at 50 mM measured for 10 days by ThT dye based fluorescence spectrophotometry. Conditions: time 10.0 day. A digest of the protocol: as §1
Data set [3] has the same target. Briefly: Modulation of human amyloid beta (1 to 42) supramolecular organization assessed as reduction in antiparallel beta-sheets characteristic of cytotoxic Abeta42 aggregates at 1 mM measured for 5 days by CD spectrometry. Conditions: filed as modulator, time 5.0 day. A digest of the protocol: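 Aβ42 secondary structure followed by circular dichroism over 1 and 5 days, with 1 mM of each monosaccharide present. Loss of antiparallel β-sheet was scored against 25 μM Aβ42 control. Error bars SD.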

Data set [4] has as its system SH-SY5Y. Nature of the data set: Cytotoxicity against human SH-SY5Y cells assessed as reduction in cell viability at 1 mM measured after 1 day by alamar blue assay. The conditions noted are these: 24 h, 1000 µM. Type of data set: cell-based. A digest of the protocol:
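SH-SY5Y neuroblastoma cells exposed to each monosaccharide (1 mM) under cell culture conditions without Aβ42. Viability screened for cytotoxicity.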

The subject of data set [5] is SH-SY5Y. Nature of the data set: Neuroprotective activity against Abeta-42-induced cytotoxicity in human SH-SY5Y cells assessed as increase in cell viability at 1 mM measured upto 5 days by alamar blue assay. The format is functional, cell-based. The conditions noted are these: time day <=5. A digest of the protocol: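 SH-SY5Y cells incubated with Aβ42 plus each monosaccharide (1 mM) for 5 h, 24 h and 5 days. Cell viability measured at each time.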
For orientation: The colour change of resazurin is a common sign of viable cells or microbes.

For data set [6], the target named is Amyloid-beta precursor protein (Homo sapiens) (UniProt P05067). Briefly: Modulation of human amyloid beta (1 to 42) supramolecular organization at 0.4 mM by dynamic light scattering based analysis. The conditions noted are these: filed as modulator.
For data set [7] the target is unchanged. Nature of the data set: Modulation of human amyloid beta (1 to 42) supramolecular organization assessed as prevalence of Abeta42 fibrils with parallel beta-sheets at 1 mM incubated for 5 days by ATR-FITR analysis. The conditions noted are these: time 5.0 day.
For data set [8] the target is unchanged. Nature of the data set: Modulation of human amyloid beta (1 to 42) supramolecular organization assessed as reduction in 6E10 epitope binding site structure at 1 mM measured for 1 to 5 days by Western blot analysis. The conditions noted are these: filed as modulator, time 1-5 day. A digest of the protocol:
(§2)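 Aβ42 (25 μM) incubated with monosaccharide (1 mM) for 1 or 5 days; assemblies detected by Western blot with antibody 6E10 and quantified by relative densitometry against Aβ42 alone; error bars SD.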
(In general: In western blotting, separated proteins are transferred to a membrane and probed.)

The target is the same in data set [9]. Briefly: Modulation of amyloid beta (1 to 42) supramolecular organization in human SH-SY5Y cells assessed as inhibition of Abeta42-induced disruption of cell membrane by measuring reduction in Ca2+ influx at 1 mM incubated for 24 hrs by Fluo-3AM dye based scanning confocal fluorescence microscopy relative to control. The conditions noted are these: filed as modulator. A digest of the protocol: (§3)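 SH-SY5Y cells cultured 24 h with Aβ42 (25 μM) plus each monosaccharide (1 mM). Intracellular free Ca2+ imaged by fluorescence using Fluo3-AM […] as Ca2+ probes. Controls were cells cultured without Aβ42 and monosaccharide.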

Data set [10] shares this target. Briefly: Modulation of amyloid beta (1 to 42) supramolecular organization in human SH-SY5Y cells assessed as inhibition of Abeta42-induced disruption of cell membrane by measuring reduction in Ca2+ influx at 1 mM incubated for 24 hrs by […] dye based scanning confocal fluorescence microscopy relative to control. Conditions: filed as modulator. A digest of the protocol: as §3

Data set [11] has the same target. Nature of the data set: Modulation of amyloid beta (1 to 42) supramolecular organization in human SH-SY5Y cells assessed as reduction in insulin resistance by measuring reduction in Abeta-42-induced IRS1 phosphorylation at Ser612 residue at 1 mM incubated for 1 hr by immunoblot analysis. Type of data set: cell-based. The conditions noted are these: filed as modulator. A digest of the protocol:
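SH-SY5Y cells cultured 1 h in medium with 10% FBS and no added insulin, with or without Aβ42 (25 μM) and each monosaccharide. IRS1 phosphorylation at S612 quantified by expression analysis. Parallel runs supplemented with 5 nM insulin.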

Data set [12] shares this target. Briefly: Modulation of amyloid beta (1 to 42) supramolecular organization in human SH-SY5Y cells assessed as reduction in insulin resistance by measuring increase in AKT1 phosphorylation phosphorylation at Ser473 residue at 1 mM incubated for 1 hr by immunoblot analysis. The format is cell-based. Conditions: filed as modulator. A digest of the protocol:
(§4)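 SH-SY5Y cells in medium with 10% FBS, no added insulin, cultured 1 h with Aβ42 (25 μM) with or without monosaccharide (1 mM); protein expression read by immunoblot.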

Data set [13] has the same target. Briefly: Modulation of amyloid beta (1 to 42) supramolecular organization in human SH-SY5Y cells assessed as reduction in inflammation by measuring decrease in Abeta-42-induced ANXA1 expression at 1 mM incubated for 1 hr by immunoblot analysis. The format is cell-based. Conditions: filed as modulator. A digest of the protocol: as §4
The target is the same in data set [14]. Nature of the data set: Modulation of amyloid beta (1 to 42) supramolecular organization in human SH-SY5Y cells assessed as reduction in insulin resistance by measuring reduction in Abeta-42-induced IRS1 phosphorylation at Ser612 residue at 1 mM incubated for 1 hr in presence of insulin by immunoblot analysis. Type of data set: cell-based. The conditions noted are these: filed as modulator. A digest of the protocol:
(§5)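 SH-SY5Y cells in medium with 10% FBS plus 5 nM insulin, cultured 1 h with Aβ42 (25 μM) with or without monosaccharide (1 mM); protein expression read by immunoblot.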

For data set [15] the target is unchanged. Briefly: Modulation of amyloid beta (1 to 42) supramolecular organization in human SH-SY5Y cells assessed as reduction in inflammation by measuring decrease in Abeta-42-induced ANXA1 expression at 1 mM incubated for 1 hr in presence of insulin by immunoblot analysis. The format is cell-based. Conditions: filed as modulator. A digest of the protocol:
as §5

Data set [16] shares this target. Briefly: Modulation of amyloid beta (1 to 42) supramolecular organization in human SH-SY5Y cells assessed as reduction in AChE activity at 1 mM incubated for 1 day. The conditions noted are these: filed as modulator. Type of data set: cell-based. A digest of the protocol:
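SH-SY5Y neuroblastoma cells exposed to Aβ42 with monosaccharide (1 mM); cellular AChE activity read after 1 day of incubation.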

The target is the same in data set [17]. Nature of the data set: Modulation of human amyloid beta (1 to 42) supramolecular organization assessed as reduction in amount of cytotoxic Abeta42 oligomers at 1 mM measured for 1 to 5 days by Western blot analysis. Conditions: filed as modulator, time 1-5 day. A digest of the protocol: as §2

Sequence of Amyloid-beta precursor protein (Homo sapiens) (P05067 whole entry): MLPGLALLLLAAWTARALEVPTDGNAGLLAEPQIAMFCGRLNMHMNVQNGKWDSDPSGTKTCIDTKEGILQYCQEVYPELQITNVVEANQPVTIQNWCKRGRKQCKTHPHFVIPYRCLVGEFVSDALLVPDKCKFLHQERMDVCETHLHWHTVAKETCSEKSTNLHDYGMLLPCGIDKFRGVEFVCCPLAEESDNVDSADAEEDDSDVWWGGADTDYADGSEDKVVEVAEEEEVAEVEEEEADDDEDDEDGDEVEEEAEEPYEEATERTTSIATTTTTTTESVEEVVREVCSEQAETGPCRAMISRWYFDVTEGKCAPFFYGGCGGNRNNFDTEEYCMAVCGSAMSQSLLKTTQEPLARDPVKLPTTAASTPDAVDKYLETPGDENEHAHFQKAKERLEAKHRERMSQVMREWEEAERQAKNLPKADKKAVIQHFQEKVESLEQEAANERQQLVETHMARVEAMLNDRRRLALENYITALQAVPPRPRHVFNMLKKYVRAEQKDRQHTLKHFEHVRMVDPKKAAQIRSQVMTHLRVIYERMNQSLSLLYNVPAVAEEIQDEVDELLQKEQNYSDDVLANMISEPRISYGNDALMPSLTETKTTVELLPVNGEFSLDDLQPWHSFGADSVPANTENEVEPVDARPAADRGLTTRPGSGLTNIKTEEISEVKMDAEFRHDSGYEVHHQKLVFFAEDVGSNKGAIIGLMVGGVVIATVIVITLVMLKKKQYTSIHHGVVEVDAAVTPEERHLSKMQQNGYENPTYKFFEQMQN

Take `N[C@@H]1[C@@H](O)[C@H](O)[C@@H](CO)O[C@H]1O`: the result (in data set [1]; in data set [3]; in the data set with SH-SY5Y [5]; in data set [6]) was Active. Besides, the outcome in data set [2] and in data set [7] was inactive. Also, the Activity result in the data set on SH-SY5Y [4] was “Non-Toxic”.
For `N[C@@H]1[C@@H](O)[C@H](O)[C@@H](COP(=O)(O)O)O[C@H]1O`, the outcome (in [1]; in data set [8]; in data set [3]; in the data set with SH-SY5Y [5]; in [11]; in data set [12]) was Active. Further, the outcome in data set [13], in data set [14], in [15], in data set [6] and in [7] (filed as modulator) was Active. Also, the result in [2] was inactive. The Activity result with SH-SY5Y [4] was “Non-Toxic”. The inhibition entry in data set [9] and in data set [10] was “Active” in each case.
Take `N[C@@H]1[C@@H](O)[C@H](O)[C@@H](COS(=O)(=O)O)O[C@H]1O`: the outcome (in [1]; in data set [8]; in data set [3]; in the data set on SH-SY5Y [5]; in data set [16]; in data set [11]) was Active. The outcome in [12], in data set [13], in data set [14], in [15], in [17] and in [6] was Active. For the same compound, in [7] (filed as modulator), the outcome was Active. The outcome in data set [2] was inactive. In addition, the Activity entry in the data set with SH-SY5Y [4] is listed as “Non-Toxic”. Further, the inhibition was 41% in data set [9] and 60% in data set [10].
On to `CC(=O)N[C@H]1C(O)O[C@H](CO)[C@@H](O)[C@@H]1O` (some centres not stated), for which the outcome (in [1]; in data set [3]; in the data set on SH-SY5Y [5]; in data set [11]; in data set [6]) was Active. Besides, the result in data set [2] and in [7] was inactive. Further, the Activity entry in the data set with SH-SY5Y [4] was “Non-Toxic”.
